Bioassay records: PubChem, SRMLSC
PostGolgi ctrl – yeast control strain growth, post-Golgi counter-screen; AID 738; efflux-deficient yeast background strain, growth absorbance A615, 16 h; 98,000 compounds, 5% hits; inhibition, % at 10 µM
Ecoli tolC – blocks growth of E. coli BW25113 tolC mutant; OD615; growth inhibition, % at 10 µM (by protocol); 65,000 compounds, 2.2% hits;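 active = growth inhibition at or above a cutoff equal to the mean over every tested compound plus 3 SD, cut at about 60% in these data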;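 note: growth measured after 20 h incubation at 37 °C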
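Test system: tolC-deleted E. coli BW25113 | Medium: LB with kanamycin 50 µg/mL | Compound dosing: Single concentration, 10 µM final per compound | Schedule: 37 °C, 20 h exposure | Measured by: OD at 615 nm | Evaluation: Percent growth inhibition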
Ecoli WT expand – growth inhibitors of E. coli BW25113 wild type. OD600 absorbance. AID 710. 98,000 compounds, 0.15% hits. growth inhibition, % at 100 µM;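 active = growth inhibition above about 50% at one test dose, limit read from the data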;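 note: growth measured after 20 h incubation at 37 °C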
PostGolgi yeast – growth inhibition of a yeast mutant, post-Golgi transport screen. 98,000 compounds, 0.9% hits. AID 739. post-Golgi transport phenotypic cell assay. inhibition, % at 10 µM;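 note: yeast cells grown in 1536-well plates; yeast grown about 18 h at 30C before absorbance read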
* hit, by the source's call; . = no result given. An excerpt weighted towards active compounds, which were near 6.3% of everything screened. Cut-off read from the data, not from the text of the source, unless noted: active = inhibition above about 30%; inactive = the rest.

SMILES | PostGolgi ctrl | Ecoli tolC | Ecoli WT expand | PostGolgi yeast
CCc1cccc(C)c1NC(=O)C(c1ccccc1)N1CCC1=O (stereo unspecified) | 15 | . | 5 | 5
ON=Cc1cccn1-c1ccccc1 | -1 | -7 | 11 | 30*
COc1cc(-c2nnc(SCC3(c4ccccc4)OCCO3)o2)cc(OC)c1OC | 7 | . | -15 | -4
CCOCCn1c(=O)c2c(nc3n2CCN3c2ccc(CC)cc2)n(C)c1=O | . | -3 | . | .
Cc1ccc(C)c(N2CCN(Cc3nnnn3C3CCCCC3)CC2)c1 | 38* | 35 | -11 | 18
CCOC(=O)Cc1nnc2c(Nc3ccc(Cl)cc3)nc3nonc3n12 | 27 | 100* | 11 | 10
Cc1ccccc1-n1nc(C)c2cc(C(=O)N3CCN(S(=O)(=O)c4ccc(Cl)cc4)CC3)sc21 | 23 | . | -12 | -1
O=C(CN1CCC(O)(c2ccc3c(c2)OCO3)CC1)N1CCOCC1 | 2 | -21 | -9 | -5
COC(=O)c1ccc(NS(=O)(=O)c2ccc(OC)cc2)cc1 | 22 | 25 | 9 | 11
CO/N=C(/CS(=O)Cc1ccccc1Cl)c1ccc(Cl)cc1Cl (stereo unspecified) | 30* | . | 10 | 0
CCOc1ccc(CN(C(=O)c2oc3cc(C)ccc3c2C)C2CCS(=O)(=O)C2)cc1 (stereo unspecified) | 35* | . | -6 | 4
c1ccc(C2=Nc3ccccc3NC(c3ccccc3)C2)cc1 (stereo unspecified) | 36* | . | -15 | -18
CCOC(=O)c1cc(-c2ccc(OC)cc2F)nc2c1c(C)nn2CCC#N | 45* | . | -22 | -3
Cc1ccc(S(=O)(=O)Nc2cccc3cccnc23)cc1 | 22 | . | -3 | -4
CC(=O)c1c(C)n([O-])c2ccc(C)cc2[n+]1=O | 12 | 72* | 53* | 18
CC(C)(C)c1cnnn1-c1ccc(NC(=O)c2ccc(Br)o2)cc1 | 44* | 21 | 12 | 5
CC1CC(C)CN(C(=O)CSc2nnc(-c3ccc(F)cc3)o2)C1 (stereo unspecified) | 9 | 1 | 5 | -2
Cc1cccc(-c2nnc3sc(-c4ccccc4C)nn23)c1 | 64* | 60 | -13 | 6
Cc1ccc2oc(-c3ccc(NC(=O)c4cccnc4)cc3)nc2c1 | 66* | 10 | -2 | -7
O=C(NC(=S)NCCc1ccccc1)c1ccccc1 | 17 | . | -4 | 3
CN(c1cccc(NC(=O)Nc2cccc(Cl)c2)c1)S(C)(=O)=O | -1 | 61* | 29 | 7
CCOc1ccc(NC(=O)N[C@@H](CCSC)C(=O)OC)cc1 | -2 | . | 8 | -6
CC(C)COc1ccc(Cc2cnc(N)nc2N)cc1 | 7 | . | 66* | 10
Cc1cc(C(F)F)n2ncc(C(=O)NCCc3ccccc3Cl)c2n1 | 8 | . | 8 | 0
CCN(C(=O)CSc1nnc(Cn2nnc3ccccc32)o1)c1nc(-c2ccccc2)cs1 | 35* | 6 | -15 | 0
SMILES | PostGolgi ctrl | Ecoli tolC | Ecoli WT expand | PostGolgi yeast
CCOC(=O)N1CCC2(CC1)C(C#N)=C(N)Oc1c2c(C)nn1-c1cccc(Cl)c1 | 31* | 0 | 1 | -7
COc1cccc(-c2nnc3n2N=C(c2cc(OC)ccc2OC)CS3)c1 | 37* | . | -8 | 8
CC1CCCC(C)N1C(=O)c1cc(F)c(F)cc1Cl (stereo unspecified) | 37* | -5 | 13 | -6
C=C(C)C1CC=C(CN2CCC(C(=O)OCC)CC2)CC1 (stereo unspecified) | 15 | -7 | 4 | 78*
O=C(Nc1ccc(N2CCN(C(=O)c3ccccc3)CC2)c(Cl)c1)c1ccco1 | 11 | 17 | -9 | 14
O=C(CCSc1nc(-c2ccco2)cc(C(F)(F)F)n1)N1CCCc2ccccc21 | 38* | 77* | -17 | -3
COc1ccc(Cl)cc1NC(=O)CN1CCC(n2nnc3ccccc32)CC1 | 19 | 1 | -10 | 7
CCC1SC2=NC(C)=C(C(=O)OC)C(c3ccc(C)cc3)N2C1=O (stereo unspecified) | 42* | 3 | 0 | -13
COC(=O)c1cc2c(C)nn(-c3ccccc3)c2s1 | 1 | 5 | 4 | 11
COc1ccc(S(=O)(=O)N2CCCC(C(=O)N3CCOCC3)C2)cc1C (stereo unspecified) | 8 | -1 | 1 | 7
COc1cc(SC)ccc1C(=O)NCc1ccc(C)cc1 | 24 | . | 9 | 44*
NS(=O)(=O)c1ccc(CCNC2CC(=O)N(CCc3ccccc3)C2=O)cc1 (stereo unspecified) | 4 | -8 | 0 | 14
CN(C)C(=O)NC(O)C(Cl)Cl (stereo unspecified) | 8 | . | 2 | -5
O=c1cc(Cl)c(-c2ccccc2)n[nH]1 | 4 | . | 14 | 0
CCOC(=O)c1cc2c(ccn2C)n1CC(=O)N1CCN(c2ccccc2OC)CC1 | -1 | 7 | 8 | 32*
Cc1nn(-c2ccccc2)c2c1C(c1ccncc1)C(C#N)=C(N)O2 (stereo unspecified) | 32* | -14 | -10 | 9
Clc1ccc(/C=C/c2nc3ccccc3[nH]2)cc1 | 14 | . | -1 | 4
COc1ccc(N2CCN(C(c3ccccc3OC)c3nnnn3C3CCCC3)CC2)cc1 (stereo unspecified) | 3 | 9 | -9 | 3
CCn1c(N2CCN(C(=O)C34CC5CC(CC(C5)C3)C4)CC2)nc2ccccc21 | 19 | 65* | -2 | 16
O=C(Nc1ccc2oc(Cc3ccc(Cl)cc3)nc2c1)c1cccnc1 | 4 | 69* | -15 | 5
O=C(CN(c1ccc(Cl)c(C(F)(F)F)c1)S(=O)(=O)c1ccccc1)N/N=C/c1cccc2c1OCCO2 | 7 | . | -2 | 4
COc1ccccc1Nc1nc(N)nc(CSc2ncccn2)n1 | 32* | -7 | 0 | -4
FC(F)(F)c1cccc(N2CCN(c3nnnn3-c3ccccc3)CC2)c1 | 2 | 69* | 1 | -1
COc1ccc(C(=O)Nc2ccc(S(=O)(=O)NC(C)=O)cc2)cc1 | 36* | -5 | -4 | -8
COc1ccccc1C1SCCN1S(=O)(=O)c1cccc(C(F)(F)F)c1 (stereo unspecified) | -3 | 63* | -18 | -3
SMILES | PostGolgi ctrl | Ecoli tolC | Ecoli WT expand | PostGolgi yeast
CCOC(=O)c1[nH]c2ccc(F)cc2c1NC(=O)C1=COCCO1 | 8 | 0 | 1 | -3
Clc1ccc(CSc2nnc(-c3ccccn3)n2Cc2ccco2)c(Cl)c1 | 52* | 43 | -9 | 4
Nc1c(-c2ccc(Cl)cc2)cnn1C1CCS(=O)(=O)C1 (stereo unspecified) | 2 | . | 17 | 28
CN(C)S(=O)(=O)Oc1ccsc1C(=O)Nc1cccc(Cl)c1 | 22 | . | 1 | -7
Cc1ccc(N(CC(O)Cn2c3ccccc3c3ccccc32)S(C)(=O)=O)cc1 (stereo unspecified) | 51* | . | -17 | 18
O=C(CSCC(=O)N1CCCCC1)Nc1nc(-c2cccs2)cs1 | 20 | 14 | -7 | -2
O=C(CSCC(=O)N1CCN(c2ccccc2)CC1)Nc1nc(-c2ccc(Cl)s2)cs1 | 16 | . | -1 | 16
Cn1cnnc1SCNC(=O)C(F)(F)F | 16 | 3 | -3 | 14
CC(C)C(c1nnnn1Cc1ccc2c(c1)OCO2)N1CCN(c2ccccc2)CC1 (stereo unspecified) | 19 | -14 | 5 | -3
CC(=O)N1CCN(c2nnnn2-c2ccccc2)CC1 | 6 | . | 1 | -2
CCN(CC)c1ncn(Cc2c(Cl)cccc2Cl)c2ncnc1-2 | 34* | . | -5 | -36
COc1cccc(-c2nc(CS(=O)(=O)CC(=O)NCc3ccccc3OC)c(C)o2)c1 | 2 | -8 | 0 | 0
